This is an account of results in ChEMBL document CHEMBL1124844, “Synthesis and biological activities of novel 5-(2-acylethynyl)uracils” (J Med Chem, 1990).

Assay [1] relates to CCRF-CEM. Kind of assay: (§1) Effect on CCRF-CEM cells in culture. Format: functional, cell-based. Conditions: Homo sapiens. In outline: (§2)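 Murine L1210/0 leukemia and human CCRF-CEM lymphoblastoid cells incubated at 37 °C for 48 h over a range of compound concentrations. Growth inhibition read as IC50 (μM).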
Assay [2] is described as follows: Drug evaluation at the dose of 20 mg/kg by calculating fluid weight; 0.8/2. The assay is classed as functional, Mus musculus. In outline:
(§3)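 EAC cells drawn from Swiss mouse bearing a 10–20 day tumor, diluted and counted; Swiss mice (18–20 g) inoculated ip with 1 × 10⁶ cells in 0.2 mL on day 0. Dosing ip once daily on days 1–7, in normal saline with 10% propylene glycol; controls given vehicle. Five animals per dose group. Tumor cell counts and ascitic fluid weight compared, treated (T) vs control (C).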

A short description of assay [3]: Drug evaluation at the dose of 20 mg/kg by counting the average ascites cells number; 35/150. The assay is classed as functional, Mus musculus. The method, boiled down:
as §3

Assay [4] in a line: Effect on the survival of mice bearing ascites tumor in percent controls at the dose of 140 mg/kg. Format: functional, Mus musculus. In outline: (§4)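 Swiss mice inoculated ip with 1 × 10⁶ EAC cells, then treated ip with compound in saline/10% propylene glycol, single dose or 7 daily doses, starting 24 h later. Five mice per dose; vehicle controls. Treated median survival time expressed as percent of control; >125 counted active.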

The nature of assay [5]: Effect on the survival of mice bearing ascites tumor at the dose of 210 mg/kg. The assay is classed as functional, Mus musculus. In outline: (§5)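 Swiss mice (18–20 g) inoculated ip on day 0 with 1 × 10⁶ EAC cells drawn from a 10–20 day donor tumor. Compounds homogenized in normal saline with 10% propylene glycol and given ip starting 24 h later, as single dose or daily for 7 days. Five mice per dose; vehicle-only controls. Survival read as median survival time (days).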

Assay [6] in a line: Effect on the survival of mice bearing ascites tumor at the dose of 30 mg/kg. The assay is classed as functional, Mus musculus. In outline: as §5
The nature of assay [7]: Effect on the survival of mice bearing ascites tumor in percent controls at the dose of 20 mg/kg. The assay is classed as functional, Mus musculus. The method, boiled down: as §4
Assay [8] can be described thus: Effect on the survival of mice bearing ascites tumor in percent controls at the dose of 210 mg/kg. The assay is classed as functional, Mus musculus. In outline:
as §4

Assay [9] is described as follows: Effect on the survival of mice bearing ascites tumor in percent controls at the dose of 30 mg/kg. The assay is classed as functional, Mus musculus. The method, boiled down: as §4
Assay [10] in a line: Effect on the survival of mice bearing ascites tumor in extremes treated at the dose of 140 mg/kg. Format: functional, Mus musculus. The method, boiled down: (§6)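 EAC-bearing Swiss mice given ip compound in saline/10% propylene glycol, single dose or daily for 7 days, starting 24 h after ip inoculation of 1 × 10⁶ cells. Five mice per dose; vehicle controls. Value is the range (shortest to longest) of survival days in the treated group.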

Assay [11] is described as follows: Effect on the survival of mice bearing ascites tumor in extremes treated at the dose of 20 mg/kg. Format: functional, Mus musculus. In outline: as §6
Assay [12] is described as follows: Effect on the survival of mice bearing ascites tumor in extremes treated at the dose of 210 mg/kg. The assay is classed as functional, Mus musculus. In outline: as §6
Assay [13] is described as follows: Effect on the survival of mice bearing ascites tumor in extremes treated at the dose of 30 mg/kg. Format: functional, Mus musculus. The method, boiled down:
as §6

Assay [14] in a line: Percent inhibition of ascites cell at the dose of 20 mg/kg. Format: functional. The note with it: Mus musculus. In outline: as §3
A short description of assay [15]: Percent inhibition of ascitic fluid at the dose of 20 mg/kg. Format: functional. The note with it: Mus musculus. In outline:
as §3

The nature of assay [16]: Effect on the survival of mice bearing ascites tumor at the dose of 140 mg/kg. Format: functional, Mus musculus. In outline:
as §5

Assay [17] concerns L1210. Kind of assay: (§7) Effect on L1210/0 cells in culture. The assay is classed as functional, cell-based. Conditions: Mus musculus. The method, boiled down: as §2
Assay [18] can be described thus: Effect on the survival of mice bearing ascites tumor at the dose of 20 mg/kg. The assay is classed as functional, Mus musculus. The method, boiled down:
as §5

Assay [19] has as its system CCRF-CEM. Kind of assay: Effect on CCRF-CEM cells (human lymphoblastoid cells) in culture. The assay is classed as functional, cell-based. The method, boiled down: as §2
A short description of assay [20]: Drug evaluation at the dose of 20 mg/kg by calculating fluid weight; 2/2.5. The assay is classed as functional, Mus musculus. In outline:
as §3

The nature of assay [21]: Drug evaluation at the dose of 20 mg/kg by counting the average ascites cells number; 100/123. Format: functional, Mus musculus. In outline: as §3
A short description of assay [22]: Effect on the survival of mice bearing ascites tumor in percent controls at the dose of 10 mg/kg. The assay is classed as functional, Mus musculus. The method, boiled down: as §4
Assay [23] can be described thus: Effect on the survival of mice bearing ascites tumor at the dose of 70 mg/kg. Format: functional, Mus musculus. The method, boiled down:
as §5

A short description of assay [24]: Effect on the survival of mice bearing ascites tumor in percent controls at the dose of 70 mg/kg. Format: functional, Mus musculus. The method, boiled down: as §4
Assay [25] can be described thus: Effect on the survival of mice bearing ascites tumor in extremes treated at the dose of 10 mg/kg. The assay is classed as functional, Mus musculus. The method, boiled down:
as §6

The nature of assay [26]: Effect on the survival of mice bearing ascites tumor in extremes treated at the dose of 70 mg/kg. The assay is classed as functional, Mus musculus. In outline:
as §6

The nature of assay [27]: Effect on the survival of mice bearing ascites tumor at the dose of 10 mg/kg. Format: functional, Mus musculus. In outline: as §5
In assay [28] the test system is L1210. Nature of the assay: Effect on L1210/0 cells (mouse leukemia cells) in culture.
Assay [29] is described as follows: Drug evaluation at the dose of 20 mg/kg by counting the average ascites cells number; 59/165. Format: functional, Mus musculus. The method, boiled down:
as §3

Assay [30] relates to CCRF-CEM. The description is as §1. The note with it: Homo sapiens. The assay is classed as functional, cell-based. In outline: (§8)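 CCRF-CEM human lymphoblastoid or L1210/0 mouse leukemia cells incubated with a range of compound concentrations at 37 °C for 48 h; IC50 (μM) taken from cell growth.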
This is another data set of the same source.

Assay [31] has as its system L1210. The description is as §7. The assay is classed as functional, cell-based. Conditions: Mus musculus. The method, boiled down: as §8
This is another data set of the same source.

The structures appear in SMILES notation. pIC50: −log10 of the molar value.

As usually defined, the pIC50 is the negative decadic logarithm of the IC50, by convention in mol/L. Low values mean a high IC50, high ones a low IC50. Usually inhibition in vivo stands for the share of the control response that was lost under treatment. In the case of `O=C(C#Cc1cnc(O)nc1O)c1ccccc1`, the results for the pIC50 with CCRF-CEM [1] and with L1210 [17] were 5.70 and 6.19, respectively. The T/C in assay [2] was 0.4; in assay [3], 0.233. The Controls in assay [4] is on record as 281%; in assay [7], 169%; in assay [8], 165%; in [9], 134%. Further, the Survival treated in [5] came out at 21.5; in assay [6], 17.5; in [16], 36.5; in [18], 22. Besides, the Extremes treated in assay [10] came to 39; in [11], 23; in [12], 22; in assay [13], 18. Moreover, the inhibition in vivo at 20 mg/kg in assay [14] was found to be 76%; in [15], 60%.
Take `COc1ccc(C(=O)C#Cc2cnc(O)nc2O)cc1`: the pIC50 with CCRF-CEM [19] is 5.64; with L1210 [17], 5.70. For the same compound, the T/C in [20] is 0.8; in assay [21] it was 0.813. Further, the Controls in assay [4] is 127%; in assay [7] it was 164%; in assay [8] it was 127%; in assay [9] it was 109%. Moreover, the Survival treated in assay [5] worked out at 14; in assay [6], 12; in [16] it was 14; in assay [18], 18. For the same compound, the Extremes treated in [10] is 15; in assay [11] it was 19; in assay [12] it was 16; in assay [13], 13. In addition, the figures for the inhibition in vivo at 20 mg/kg in [14] and in [15] were 19.1% and 20%, respectively.
Regarding `Cc1ccc(C(=O)C#Cc2cnc(O)nc2O)cc1`, the values for the pIC50 with CCRF-CEM [19] and in the assay with L1210 [28] were 5.65 and 5.72, respectively. For the same compound, the Controls in [22] was found to be 113%; in assay [4], 300%; in assay [7], 178%; in assay [24] it was 260%. The Survival treated in [23] worked out at 30; in assay [27] it was 13; in assay [16] it was 34.5; in assay [18], 20.5. The Extremes treated in assay [25] turned out to be 14; in assay [10] it was 35; in assay [11] it was 23; in [26] it was 31.
As to `O=C(C#Cc1cnc(O)nc1O)c1ccccc1Cl`, the pIC50 in the assay on CCRF-CEM [19] is 5.66; with L1210 [17] it was 5.70. In assay [29], this compound had a T/C of 0.358. In addition, the Controls is given as 127% in assay [4], 127% in assay [7], 204% in assay [8] and 142% in assay [9]. Further, the Survival treated turned out to be 26.5 in assay [5], 18.5 in assay [6], 16.5 in [16] and 16.5 in [18]. Further, the Extremes treated amounted to 18 in assay [10], 17 in assay [11], 27 in [12] and 20 in [13]. Further, the inhibition in vivo at 20 mg/kg in [14] worked out at 64.2%; in [15], 37.5%.
With `O=c1[nH]cc(F)c(=O)[nH]1` [FLUOROURACIL], the results for the pIC50 in the assay on CCRF-CEM [30] and in the assay with L1210 [31] were 5.70 and 6.52, respectively. Moreover, the Controls in assay [4] came out at 92%; in assay [7] it was 342%. The Extremes treated in [10] came to 14; in [11], 45. The figures for the Survival treated in assay [16] and in assay [18] were 11 and 41, respectively.
